Source: PubChem BioAssay AID2509 (Broad Institute, 2010)
Activity calls are given as the source filed them.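 The calls were made as follows: active = compounds cutting phorbol ester driven platelet P-selectin display by over 50% in every run; inconclusive = over 50% in some runs but not others; inactive = 50% or less in every run.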

System: human washed platelets, PMA-induced P-selectin, flow cytometry
Assay: inhibitors of PMA-stimulated platelet P-selectin exposure, selectivity assay for platelet activation inhibitor project, cell-based, fluorescence, flow cytometry, platelets (AID 2509)
Details: at 30 µM; active compounds read high
Summary of the method: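 Material – platelets, PMA-induced surface P-selectin expression · Also added – 5 nM PMA · Doses – single compound dose of 30 µM · Incubation – 20 min compound, 15 min PMA, 20 min antibody · Technique – flow cytometry with PE-conjugated anti-P-selectin antibody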

Structure (SMILES) | inhibition
C/C(=N/NC(=O)C1CCCC1)c1ccc(NC(=O)C(F)(F)F)cc1 | 9.5% (inactive)
Cc1ccc(-n2c(N)c(C#N)c(-c3ccccc3)c(C#N)c2=O)cc1 | 5.5% (inactive)
